# Compounds with a hit are over-represented: about 2.8% of the library has one in this group of screens.
# PGE2 EP2 inh: EP2 receptor (human) inhibition; 0.52% of 260,000 active; inhibition, % at 25 µM; P43116; C6 glioma cells expressing human EP2, cAMP TR-FRET; cells stimulated with saturating PGE2;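 active = percent inhibition above 40 after rounding to a whole number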;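 also: rat C6 glioma host cells with rolipram phosphodiesterase inhibitor present; the protocol text gives 20 µM as final concentration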
# NPY-Y1 PAM-ag: potentiates or activates human NPY-Y1 receptor | P25929 | NPY-Y1 expressing cells, potentiator/agonist activation | activation, % at 3.6 µM | 0.37% of 220,000 active; in the data active = activation above about 33%, passing the limit was not always enough;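 also: cells stimulated with NPY at EC10 then isoproterenol at EC100; 0% = low agonist plus stimulus and 100% = saturating agonist plus stimulus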
# NPY-Y2 antag: blocks the human neuropeptide Y Y2 receptor; inhibition, % at 2.7 µM; P49146; NPY-Y2 expressing cells, antagonist mode; 0.99% of 140,000 active; in the data active = inhibition above about 17%;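 also: 0% = vehicle with agonist challenge and 100% = reference antagonist with challenge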
# Target sequence (P49146 whole entry, looked up): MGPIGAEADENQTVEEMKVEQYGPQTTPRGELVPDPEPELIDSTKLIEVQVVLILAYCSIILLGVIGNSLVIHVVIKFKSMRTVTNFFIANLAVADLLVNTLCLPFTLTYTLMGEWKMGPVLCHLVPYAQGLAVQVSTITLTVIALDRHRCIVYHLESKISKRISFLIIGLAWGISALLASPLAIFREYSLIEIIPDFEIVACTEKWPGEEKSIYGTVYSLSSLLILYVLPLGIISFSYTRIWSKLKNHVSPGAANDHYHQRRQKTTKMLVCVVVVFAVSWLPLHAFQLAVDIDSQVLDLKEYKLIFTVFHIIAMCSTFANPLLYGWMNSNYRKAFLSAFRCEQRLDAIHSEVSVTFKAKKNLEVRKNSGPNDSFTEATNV
# NPY2 pot ag: potentiators or agonists of human neuropeptide Y receptor Y2; cells expressing NPY-Y2, potentiator/agonist read-out; 0.45% of 220,000 active; P49146; activation, % at 3.6 µM; AID 1359; in the data active = activation above about 27%;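 also: cells stimulated with NPY near EC25 plus isoproterenol at EC100; 0% = vehicle plus submaximal agonist and 100% = vehicle plus saturating agonist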
# EP2 mod: modulates human prostaglandin E2 receptor EP2 signaling; 0.83% of 260,000 active; induction, % at 25 µM; EP2-expressing cells, cAMP HTRF FRET, PGE2 co-stimulation; P43116; AID 940;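 active = compounds whose cAMP rise, as percent of the full-agonist control response, exceeds 60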;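 also: rat C6 glioma line stably carrying human EP2 under a CMV promoter; the protocol text gives 20 µM as final concentration; 100% = response of wells given 1 µM PGE2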
# NPY Y1 blocker: antagonists of human neuropeptide Y receptor Y1; 1% of 200,000 active; HEK293-CNG Y1 cells, membrane potential fluorescence; NPY at EC95, then isoproterenol; inhibition, % at 3.6 µM; AID 1040;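 active = inhibition above the campaign mean inhibition of all tested compounds plus 3 SD, cut at about 20% in these data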;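 also: 0% = DMSO wells given NPY plus isoproterenol and 100% = isoproterenol alone without NPY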
#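 Material: HEK293 Y1/CNG channel cell line; also added: NPY (25 nM), isoproterenol (1 µM), Ro 20-1724 (25 µM); doses: one concentration, 3.6 µM, in 0.4% DMSO; schedule: compound incubation 1 h at room temperature, readout 45 min post-stimulation; technique: membrane potential fluorescence; measure: fluorescence ratio normalized to % inhibition between controls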
# * = called active by the depositor; x = no result given.
SMILES,PGE2 EP2 inh,NPY-Y1 PAM-ag,NPY-Y2 antag,NPY2 pot ag,EP2 mod,NPY Y1 blocker
COC(=O)CNC(c1ccccc1)c1cc(Cl)ccc1NC(=O)c1cccc(Cl)c1 (centres undefined),-2.1,-33.5,27.6*,-23.6,63.1*,33.9*
CC(C)COC(=O)C(C)Nc1n[nH]c(=S)[nH]c1=O (centres undefined),47.4*,1.2,x,-8.7,-25.3,1.1
O=C(NC1CCCCC1)C(c1ccncc1)N(C(=O)Cc1cccs1)c1cccc(F)c1 (centres undefined),4.7,x,x,x,10.8,x
COc1ccc(-c2cc([C@H](O)[C@@H]3CCCCN3)c3ccccc3n2)cc1,50.3*,x,x,x,-23.0,x
N#Cc1c(-c2ccccc2)c(-c2ccccc2)nn(CC(=O)NNC(=O)Nc2ccc(Cl)cc2)c1=O,78.7*,51.2*,x,38.9*,2.5,x
Cc1ccc(S(=O)(=O)c2c(C)cc(C)nc2Cl)cc1,16.0,-3.2,0.9,7.6,-7.5,2.2
COc1ccc(N2CCN(C(=O)CSc3nnc(-c4cc5ccccc5cc4O)n3C)CC2)cc1,5.4,85.6*,-0.9,92.5*,-22.2,-0.4
CN(C(=O)COC(=O)CNC(=O)c1ccccc1Cl)c1ccccc1,4.2,-18.6,x,-14.6,34.9,-3.5
CCOc1ccccc1N1C(=O)NC(=O)/C(=C/c2ccc(OC)c(OC)c2)C1=O,5.2,x,x,x,-68.9,x
O=C(c1ccco1)N1N=C(c2ccc(Cl)cc2)CC1(O)C(F)(F)F (centres undefined),6.7,-0.2,x,-9.9,60.5*,0.7
O=C(NCCc1nc(-c2ccncc2)n[nH]1)C1(c2ccc(Cl)cc2)CCCC1,9.3,x,x,x,-37.7,x
COCCCNC(=O)c1c(NC(=O)c2ccccc2)sc2c1CCCC2,11.4,x,x,x,65.1*,x
N#Cc1cc2cc3c(cc2nc1SCC(=O)NCCc1ccccc1)OCCO3,37.6,x,x,x,72.5*,x
O=C(c1ccco1)N1N=C(c2ccncc2)CC1(O)C(F)(F)F (centres undefined),6.9,4.6,x,-0.8,36.3,6.4
CSc1nc(SCC(=O)O)c2sc3nc(-c4ccccc4)c4c(c3c2n1)CCC4,9.9,11.2,x,-12.1,61.2*,x
Cc1cccc(CN2CCc3c(nc(N4CC(C)OC(C)C4)[nH]c3=O)C2)c1 (centres undefined),x,x,x,x,-13.8,x
O=c1n(Cc2ccccc2)c2cc(Cl)cnc2n1Cc1ccccc1,18.7,-19.4,1.5,0.4,61.7*,12.5
Cc1cccc(Oc2nc(CN3CCOCC3)nc3sc4c(c23)CCCC4)c1,14.5,-21.7,29.1*,-3.3,39.5,20.4*
CCOC(=O)CNc1c(-c2ccccc2)nc2ccc(Cl)cn12,4.0,5.4,-0.8,-11.9,12.1,1.1
C=CC[N+]1(C)Cc2cc3ccccc3c(-c3ccccc3)c2C1 (centres undefined),8.9,x,x,x,-69.1,x
Cn1c(=S)[nH]c2c(c1=O)C(C)(C)Cc1ccccc1-2,21.8,-10.3,x,0.4,52.1,5.7
CC1=CC(C)(C)n2c(O)c(N=N)c3c(C)ccc1c32,10.9,-30.7,x,-59.2,81.8*,x
[N-]=[N+]=CC(=O)C(c1ccccc1)(c1ccccc1)c1ccccc1,8.4,-1.6,x,-11.5,75.7*,x
CC(C)Cn1cnc2c(c(-c3ccccc3)c(-c3ccccc3)n2Cc2ccco2)c1=N,24.2,3.6,76.2*,3.0,-39.2,40.2*
CCCc1nc2ccc([N+](=O)[O-])cc2[nH]1,8.7,4.5,x,6.7,-8.8,0.5
CCN1CCCC1CN(Cc1cnc(N2CCOCC2)nc1)Cc1ccco1 (centres undefined),9.8,x,x,x,-32.9,x
CC(=O)CCc1oc2ccccc2c1-c1ccccc1,4.9,0.0,x,23.1,78.7*,x
O=[N+]([O-])c1cc(/C=N\Nc2nc(-c3ccccc3)cs2)ccc1O,47.8*,29.0,x,23.5,-102.2,-2.3
O=S1(=O)OC(c2ccc(O)cc2)(c2ccc(O)cc2)c2ccccc21,95.7*,x,x,x,-32.3,x

# Bioassay records: PubChem BioAssay, several laboratories
